# ARNT TACC3 PPI: disrupts binding between human ARNT and TACC3. AlphaScreen His-ARNT PAS-B/GST-TACC3 binding, luminescence; TACC3 fragment carries E629A point mutation. inhibition, % at 9.99 µM. 390,000 tested, 0.66% active;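 active = mean inhibition of replicates at least 50% and at least half of replicates each reaching 50%; inconclusive = half or more replicates reach 50% but mean below 50%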;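 also: 0% = complete ARNT plus TACC3 wells and 100% = ARNT alone without TACC3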
# AI-2 QS mod: modulates the Vibrio harveyi AI-2 quorum sensing system. Vibrio harveyi JMH597 AI-2 luminescence/OD600 ratio, 9 h; stronger effect = lower value; strain lacks LuxN and CqsS sensors; 0 = neutral-control median. activity change, % at 7.5 µM. 300,000 tested, 0.4% active. AID 2094; in the data active = activity change below about -75%, passing the limit was not always enough; inconclusive = no clear call, values can overlap the other calls;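 also: luminescence divided by OD600 gain over 9 h not by final OD600 alone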
# T cruzi repl: blocks replication of Trypanosoma cruzi | T. cruzi beta-gal in NIH3T3, luminescence, 90 h | inhibition, % (no concentration beside the values) | 300,000 tested, 1.4% active | AID 1885;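 active = mean inhibition across valid replicates above about 55%, limit read from the data; inconclusive = mean below that limit but half or more replicates reach it; inactive = mean below it, under half of replicates reach it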;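 also: signal also drops with host cell toxicity which is not excluded here; 0% = plate median of DMSO wells and 100% = zero luminescence signal; higher percent means less beta-gal luminescence so fewer parasites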
#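 Read-out: Parasite load inhibition, % | Test system: Mouse NIH/3T3 fibroblasts infected with β-gal-expressing T. cruzi Tulahuen C4 | Amount: 5,000 cells/well | Medium: DMEM, 2% fetal bovine serum | Signal: GalScreen β-gal luminescence, detergent lysis, 60 min | Timing: 3 h attach, ≥90 h co-culture | Also added: Tulahuen C4 trypomastigotes, 5000/well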
# HIF activator: HIF pathway transcriptional activation; U2OS HRE-luciferase reporter, luminescence; normalized: DMSO 0%, desferrioxamine 100%; activation, % at 7.5 µM (by protocol); 300,000 tested, 0.32% active; AID 1910;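 active = mean activation of at least 10% of the iron chelator positive control signal, with at least half of replicates also reaching 10%; inconclusive = mean and replicate majority disagree about reaching 10%; inactive = mean and most replicates under 10%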
# Numbers without * were called inactive; u = inconclusive; x = not tested or not shown; ! = not active in a repeat. Rows were chosen to be rich in hits. Some 2% of all compounds tested hit in one or more screens of this group.
SMILES,ARNT TACC3 PPI,AI-2 QS mod,T cruzi repl,HIF activator
COc1ccc2[nH]c(C(O)(Cc3cccnc3)Cc3cccnc3)cc2c1,6,18,57*,-1
Cc1csc(NC(=O)c2ccc(Cl)cc2[N+](=O)[O-])n1,3,15,47,2
O=C(COC(=O)c1ccc([N+](=O)[O-])s1)NNC(=O)c1ccccc1,42*,x,x,x
O=C(N/N=C/c1ccc(-c2ccccc2[N+](=O)[O-])o1)c1cncc(Br)c1,39,0,-7,0
c1ccc(Nc2cccc3ccccc23)cc1,-2,x,x,x
OCCCn1c(-c2ccccc2)nc(=S)c2c1CCCC2,-12,35,-9,1
Cc1cc(C)c2nc(NNC(=O)c3ccc(S(=O)(=O)N4CC(C)CC(C)C4)cc3)sc2c1 (centres undefined),14,37,62*,5
CC(C(=O)N1CCc2ccccc21)N1CCN(Cc2ccccc2)CC1 (centres undefined),16,3,56*,2
CCOc1ccc(-n2c(C)cc(/C=N/N(C)C)c2C)cc1,8,14,56*,0
CC(C)NC(=O)Nc1ccc2c(c1)C(=O)N([C@H](C)CO)C[C@@H](C)[C@H](CN(C)C(=O)c1ccncc1)OCCCC[C@@H](C)O2,-3,x,x,x
O=C(NC1CCCCCCC1)c1ccccc1O,-5,29,-11,2
O=C(COc1ncnc2cc([N+](=O)[O-])ccc12)NC(=O)NC1CCCCC1,x,26,67*,0
CCCC(=O)NC(c1ccccc1Cl)c1ccc2cccnc2c1O (centres undefined),-6,x,52,71*
CCCN1C[C@H](C)[C@H](OC)CN(C)C(=O)c2cc(NC(=O)c3cccc(F)c3)ccc2OC[C@@H]1C,-7,x,x,x
COc1ccc(C2=Nn3c(nnc3-c3ccccc3OC)SC2)cc1OC1CCOC1 (centres undefined),47*,x,x,x
CN(CC(=O)Nc1ccc(Cl)c(C(F)(F)F)c1)C(=O)C1(c2ccccc2)CC1,4,1,3,0
COc1cc2c(C#N)c(N3CCN(C)CC3)nc(N)c2c(N)n1,-11,1,4,1
C=CC[C@H]1C=C[C@@H](C(C(=O)OC)C(=O)OC)CN1C(C)=O,57*,x,x,x
CCn1c2ccccc2c2cc(NC(=O)CN3CCCC3)ccc21,-2,48,-8,0
N#Cc1ccc(-c2csc(NNC(=O)c3ccc(Br)cc3)n2)cc1,-5,-2,x,9.7*
CC(C)CC(=O)NC(=S)NNC(=O)c1ccc(NC(=O)C2CCCCC2)cc1,68*,45,-4,0
Cc1cccc(NC(=O)c2cccc(C(=O)Nc3cccc(C)c3)n2)c1,-4,23,-2,0
O=C(CCC(=O)c1ccc(F)cc1)Nc1cccc(C(F)(F)F)c1,8,-78*,-11,0
O=c1oc(-c2ccc(F)cc2)nc2ccsc12,x,10,-9,0
O=C(CC(C(=O)N1CCc2ccccc21)n1ccnc1)N1CCc2ccccc2C1 (centres undefined),10,6,72*,0
SMILES,ARNT TACC3 PPI,AI-2 QS mod,T cruzi repl,HIF activator
C/C(=N\O)C(=O)Nc1ccccc1,-5,8,-13,231*
Cc1cccc(NC(=O)Nc2cnccn2)c1,x,18,-12,1
COc1ccc(NC(=O)Nc2ccc3c(c2)C(=O)N([C@H](C)CO)C[C@@H](C)[C@H](CN(C)C)OCCCC[C@@H](C)O3)cc1,0,x,x,x
CCOC(=O)c1sc(=S)n(-c2ccccc2)c1N,x,20,-4,0
CC(C)NC(=O)N[C@H]1CC[C@H](CCNC(=O)C2CCOCC2)O[C@@H]1CO,-20,x,x,x
CC(C)(C)C1CCC(=NNc2nc3ccccc3[nH]2)CC1 (centres undefined),20,28,-24,1
C[C@H](CO)N1C[C@H](C)[C@@H](CN(C)C(=O)c2ccncc2)Oc2cc(C#CC3(O)CCCC3)ccc2S1(=O)=O,-1,x,x,x
CN1/C(=C\P(=O)(N(C)C)N(C)C)C(C)(C)c2ccccc21,-2,11,62*,0
CCN(CC)c1ccc(NC(=O)CSC(=O)c2ccccc2)cc1,36,x,x,x
COc1cccc(/C=N/NC(=O)C[n+]2ccccc2)c1O,67*,4,-36,-1
C[C@@H]1CN([C@H](C)CO)C(=O)c2cc(C3=CCCCC3)cnc2O[C@H]1CN(C)C(=O)NC1CCCC1,-2,x,x,x
O=S1(=O)C=C(Sc2nc3cc(Cl)ccc3o2)c2ccccc21,8,-48,65*,-8
C[C@H](O)C#Cc1cnc2c(c1)C(=O)N([C@H](C)CO)C[C@@H](C)[C@H](CN(C)C(=O)Cc1ccccn1)O2,-19,x,x,x
COC(=O)c1cccc(NC(=O)Nc2ccc(Cl)c(Cl)c2)c1,-12,11,55*,3
COc1cc([N+](=O)[O-])cc(/C=N/NC(=O)CSc2nnc(-c3ccccc3)n2C)c1O,x,24,2,0
COc1ccc(-c2cn3nc(SCC(=O)NCC4CCCO4)ccc3n2)cc1 (centres undefined),9,4,0,19*
CC(=O)Nc1cccc(Oc2nc(-c3ccccn3)nc3ccccc23)c1,48*,8,-14,2
Cc1cc(C)c(NC(=O)COc2nncc3ccccc23)c(C)c1,10,16,-36,0
CCC(=O)N(C)C[C@H]1Oc2cc(-c3cccc(F)c3)ccc2S(=O)(=O)N([C@@H](C)CO)C[C@@H]1C,4,x,x,x
Cc1ccsc1/C=N/NC(=O)Cc1ccc(Cl)cc1,-7,-9,-2,0
O=C(CCN1CCN(C(c2ccccc2)c2ccccc2)CC1)N/N=C/c1ccc(O)cc1O,45*,33,1,8
Cc1ccc2[nH]c(C(=O)N/N=C/c3ccccc3O)c(C)c2c1,-1,0,70*,169*
Cc1ccnc(NC(c2cccnc2)c2ccc3cccnc3c2O)c1 (centres undefined),61*,36,17,11*
C[C@@H]1CN([C@@H](C)CO)C(=O)Cc2cc(NC(=O)Nc3ccc4c(c3)OCO4)ccc2O[C@@H]1CN(C)Cc1ccc(C(=O)O)cc1,7,x,x,x
COc1ccc2c(c1)C=C(CN1CCN(Cc3ccccc3C)C(CCO)C1)CO2 (centres undefined),-11,12,55*,0
CCCNC(=O)[C@H]1[C@H](CO)[C@H]2Cn3c(ccc(-c4ccccc4F)c3=O)[C@@H]1N2CC1CC1,-3,x,x,x
CC1=[N+](C)c2ccc3ccccc3c2C1(C)C,13,23,69*,1
CC(C)(C)c1ccc(C(=O)NC(=S)NNC(=O)c2cccs2)cc1,27,3,56*,2

# Screening data (PubChem BioAssay)
